{"source": "ChEMBL document CHEMBL5653605", "about": "“Reduced VEGF production, angiogenesis, and vascular regrowth contribute to the antitumor properties of dual mTORC1/mTORC2 inhibitors” (Cancer Res, 2011)", "key": {"[1]": {"biological_target": "T1, Phosphatidylinositol 4,5-bisphosphate 3-kinase catalytic subunit gamma isoform (Homo sapiens, UniProt P48736)", "assay": "Inhibition of PI3Kgamma (unknown origin) in presence of ATP by HTRF assay", "how_it_was_run": "(§1)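 PI3K activity by HTRF assay at […] ATP.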"}, "[2]": {"tested_on": "Pancreatic islet cell carcinoma", "assay": "Antitumor activity against pancreatic islet cell carcinoma in RIP-Tag2 mouse assessed as reduction in VEGF production by measuring reduction in tumor cell associated fluorescence intensity at 75 mg/kg, po bid administered via gavage and measured after 7 days by immunohistochemical staining based confocal microscopic analysis relative to control", "type": "functional", "design": "scale not given: the % may be the effect or the level left", "conditions": "time 7 day", "how_it_was_run": "(§2)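 Treatment began in RIP-Tag2 mice at 9–10 weeks: 75 mg/kg gavage BID for 1, 4 or 7 days, or 20 mg/kg ip QD for 7 days; vehicle Labrifil or water. Tissue fixed by vascular perfusion and 60–80 µm sections stained for VEGF with CD31. VEGF fluorescence intensity measured over whole tumor, tumor cells, or tumor vessels. 3–8 mice/group; ANOVA, Fisher PLSD.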"}, "[3]": {"tested_on": "Pancreatic islet cell carcinoma", "assay": "(§3) Antivascular activity in pancreatic islet cell carcinoma in RIP-Tag2 mouse assessed as suppression of tumor regrowth by measuring reduction in vessel density at 75 mg/kg, po bid administered via gavage pretreated with OSI-930 for 7 days at 200 mg/kg, po followed by compound administration and measured after 1 day", "type": "functional, organism-based"}, "[4]": {"tested_on": "Pancreatic islet cell carcinoma", "assay": "Antitumor activity against pancreatic islet cell carcinoma in RIP-Tag2 mouse assessed as induction of apoptosis by measuring caspase-3 activation at 75 mg/kg, po bid administered via gavage and measured after 7 days by immunohistochemistry analysis", "type": "functional, organism-based", "conditions": "time 7.0 day", "how_it_was_run": "(§4)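 RIP-Tag2 mice aged 9–10 weeks dosed by gavage BID for 7 days; vehicle Labrifil or water. Mice fixed by vascular perfusion, tumors cut into 60–80 µm sections. Proliferating cells stained for phospho-histone H3 and apoptotic cells for activated caspase-3. Sections imaged by fluorescence/confocal microscopy. Body weight checked daily, fluids given if loss exceeded 10%. 3–8 mice per group, SEM, ANOVA with Fisher PLSD.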"}, "[5]": {"biological_target": "Proto-oncogene tyrosine-protein kinase receptor Ret (Homo sapiens) (UniProt P07949)", "assay": "Inhibition of RET (unknown origin) at 3 uM by Ambit Kinomescan assay relative to control"}, "[6]": {"biological_target": "T2, DNA-dependent protein kinase catalytic subunit (Homo sapiens, UniProt P78527)", "T2 sequence (P78527 whole entry)": "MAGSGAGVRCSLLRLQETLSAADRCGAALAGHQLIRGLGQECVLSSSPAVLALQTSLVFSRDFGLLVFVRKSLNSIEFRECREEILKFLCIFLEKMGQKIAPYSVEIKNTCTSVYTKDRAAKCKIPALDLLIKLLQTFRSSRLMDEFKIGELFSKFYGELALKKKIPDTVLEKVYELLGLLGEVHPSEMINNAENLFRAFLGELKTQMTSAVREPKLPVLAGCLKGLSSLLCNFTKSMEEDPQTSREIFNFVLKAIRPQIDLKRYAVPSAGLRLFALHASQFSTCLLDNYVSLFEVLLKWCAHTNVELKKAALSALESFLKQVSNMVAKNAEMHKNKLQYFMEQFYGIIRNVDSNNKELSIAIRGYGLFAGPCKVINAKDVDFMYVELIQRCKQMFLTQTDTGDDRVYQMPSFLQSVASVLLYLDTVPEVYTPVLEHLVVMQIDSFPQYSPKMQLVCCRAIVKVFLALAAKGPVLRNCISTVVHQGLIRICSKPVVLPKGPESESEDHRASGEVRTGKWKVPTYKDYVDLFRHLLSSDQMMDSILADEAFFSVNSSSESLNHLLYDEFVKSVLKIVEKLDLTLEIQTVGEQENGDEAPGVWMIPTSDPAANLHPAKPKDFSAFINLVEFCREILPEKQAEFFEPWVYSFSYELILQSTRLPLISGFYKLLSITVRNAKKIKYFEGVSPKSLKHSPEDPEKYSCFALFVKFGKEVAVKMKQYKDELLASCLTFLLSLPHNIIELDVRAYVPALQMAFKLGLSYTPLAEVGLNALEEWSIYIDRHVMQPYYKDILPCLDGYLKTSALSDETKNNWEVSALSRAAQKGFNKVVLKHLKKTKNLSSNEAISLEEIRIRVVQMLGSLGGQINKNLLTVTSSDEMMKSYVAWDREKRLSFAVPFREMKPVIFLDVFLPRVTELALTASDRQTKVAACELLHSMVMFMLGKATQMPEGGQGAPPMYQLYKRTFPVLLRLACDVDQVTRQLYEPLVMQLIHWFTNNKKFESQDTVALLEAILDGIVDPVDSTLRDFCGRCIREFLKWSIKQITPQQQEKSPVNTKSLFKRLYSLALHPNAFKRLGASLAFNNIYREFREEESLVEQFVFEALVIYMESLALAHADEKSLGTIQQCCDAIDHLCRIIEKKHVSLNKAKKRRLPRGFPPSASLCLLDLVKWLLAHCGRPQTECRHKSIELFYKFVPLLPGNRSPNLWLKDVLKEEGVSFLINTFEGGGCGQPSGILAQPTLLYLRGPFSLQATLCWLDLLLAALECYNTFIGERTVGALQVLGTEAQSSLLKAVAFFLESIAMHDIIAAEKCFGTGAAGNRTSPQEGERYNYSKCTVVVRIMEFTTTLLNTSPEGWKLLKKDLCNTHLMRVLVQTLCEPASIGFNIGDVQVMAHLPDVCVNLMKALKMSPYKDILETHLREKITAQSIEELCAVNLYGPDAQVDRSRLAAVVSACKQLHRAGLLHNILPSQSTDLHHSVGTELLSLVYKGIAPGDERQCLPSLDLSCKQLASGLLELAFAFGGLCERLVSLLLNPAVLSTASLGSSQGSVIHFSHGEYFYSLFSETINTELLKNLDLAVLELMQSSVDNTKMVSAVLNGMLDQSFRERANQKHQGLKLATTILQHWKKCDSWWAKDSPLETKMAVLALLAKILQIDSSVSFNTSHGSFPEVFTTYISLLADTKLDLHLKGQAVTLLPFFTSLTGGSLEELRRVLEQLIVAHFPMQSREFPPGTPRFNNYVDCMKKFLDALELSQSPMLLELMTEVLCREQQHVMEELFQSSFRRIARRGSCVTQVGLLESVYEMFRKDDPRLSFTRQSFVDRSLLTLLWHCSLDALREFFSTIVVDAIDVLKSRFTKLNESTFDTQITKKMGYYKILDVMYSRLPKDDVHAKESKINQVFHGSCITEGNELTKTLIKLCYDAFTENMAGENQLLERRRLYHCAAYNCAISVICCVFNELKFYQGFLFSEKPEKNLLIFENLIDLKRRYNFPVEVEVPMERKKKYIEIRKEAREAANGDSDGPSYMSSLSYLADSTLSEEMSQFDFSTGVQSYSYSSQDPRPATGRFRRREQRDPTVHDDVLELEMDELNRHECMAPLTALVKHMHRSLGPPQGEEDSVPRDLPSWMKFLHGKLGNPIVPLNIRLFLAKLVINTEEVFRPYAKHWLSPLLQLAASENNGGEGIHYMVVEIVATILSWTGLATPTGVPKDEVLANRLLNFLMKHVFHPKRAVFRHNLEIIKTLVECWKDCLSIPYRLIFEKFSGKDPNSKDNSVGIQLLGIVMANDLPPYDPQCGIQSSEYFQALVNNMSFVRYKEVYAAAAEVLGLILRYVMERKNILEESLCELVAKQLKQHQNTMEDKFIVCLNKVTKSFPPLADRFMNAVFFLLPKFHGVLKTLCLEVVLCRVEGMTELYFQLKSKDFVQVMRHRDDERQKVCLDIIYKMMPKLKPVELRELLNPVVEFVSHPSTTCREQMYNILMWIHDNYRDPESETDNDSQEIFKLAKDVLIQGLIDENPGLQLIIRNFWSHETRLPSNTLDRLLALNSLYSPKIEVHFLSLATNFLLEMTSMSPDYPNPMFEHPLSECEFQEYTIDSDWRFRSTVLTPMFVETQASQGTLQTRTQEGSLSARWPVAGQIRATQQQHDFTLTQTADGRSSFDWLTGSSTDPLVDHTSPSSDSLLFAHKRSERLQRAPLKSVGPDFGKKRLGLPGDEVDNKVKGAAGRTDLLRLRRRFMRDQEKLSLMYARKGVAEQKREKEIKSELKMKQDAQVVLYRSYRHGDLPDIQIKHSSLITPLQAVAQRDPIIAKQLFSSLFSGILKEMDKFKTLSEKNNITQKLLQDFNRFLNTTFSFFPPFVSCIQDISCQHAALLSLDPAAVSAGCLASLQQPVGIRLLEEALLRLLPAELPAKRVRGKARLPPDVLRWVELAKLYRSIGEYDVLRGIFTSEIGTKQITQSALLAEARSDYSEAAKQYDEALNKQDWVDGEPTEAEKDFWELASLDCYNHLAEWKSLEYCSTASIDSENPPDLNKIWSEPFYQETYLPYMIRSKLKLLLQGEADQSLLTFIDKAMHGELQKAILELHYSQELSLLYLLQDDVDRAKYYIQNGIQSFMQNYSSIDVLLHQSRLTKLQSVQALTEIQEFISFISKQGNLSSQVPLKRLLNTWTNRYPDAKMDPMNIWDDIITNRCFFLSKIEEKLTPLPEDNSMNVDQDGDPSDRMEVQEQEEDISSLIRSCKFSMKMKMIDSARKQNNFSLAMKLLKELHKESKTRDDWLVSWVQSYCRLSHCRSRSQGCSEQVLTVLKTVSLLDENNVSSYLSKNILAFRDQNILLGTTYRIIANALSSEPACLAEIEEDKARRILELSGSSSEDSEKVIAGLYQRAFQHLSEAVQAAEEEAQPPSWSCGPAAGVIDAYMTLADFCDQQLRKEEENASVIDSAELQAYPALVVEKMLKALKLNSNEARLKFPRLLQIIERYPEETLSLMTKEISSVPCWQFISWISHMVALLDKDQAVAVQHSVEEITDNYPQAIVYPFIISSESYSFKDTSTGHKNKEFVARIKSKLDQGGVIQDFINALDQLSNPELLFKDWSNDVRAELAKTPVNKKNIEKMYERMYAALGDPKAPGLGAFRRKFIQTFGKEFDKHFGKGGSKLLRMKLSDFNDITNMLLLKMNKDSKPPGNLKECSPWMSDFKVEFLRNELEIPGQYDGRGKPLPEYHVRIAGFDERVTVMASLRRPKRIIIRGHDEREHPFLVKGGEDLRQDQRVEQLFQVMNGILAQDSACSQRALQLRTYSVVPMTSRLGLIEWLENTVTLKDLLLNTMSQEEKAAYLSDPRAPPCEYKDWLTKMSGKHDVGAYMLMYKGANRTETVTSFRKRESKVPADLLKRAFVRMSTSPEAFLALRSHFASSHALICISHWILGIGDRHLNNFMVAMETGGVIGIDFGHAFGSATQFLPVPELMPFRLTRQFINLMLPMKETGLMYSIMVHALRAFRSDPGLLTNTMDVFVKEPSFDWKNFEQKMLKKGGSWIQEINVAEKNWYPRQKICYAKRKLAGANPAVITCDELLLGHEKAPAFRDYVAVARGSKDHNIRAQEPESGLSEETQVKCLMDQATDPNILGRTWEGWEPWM", "assay": "Inhibition of DNA-PK activity (unknown origin) presence of ATP"}, "[7]": {"tested_on": "Pancreatic islet cell carcinoma", "assay": "Antivascular activity against pancreatic islet cell carcinoma in RIP-Tag2 mouse assessed as reduction in CD31-positive tumor blood vessels at 75 mg/kg, po bid administered via gavage and measured after 7 days by immunohistochemical staining based fluorescence microscopic analysis relative to control", "type": "functional", "design": "scale not given: the % may be the effect or the level left", "conditions": "time 7 day", "how_it_was_run": "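For 7 days, RIP-Tag2 mice, 9–10 weeks old, received 75 mg/kg gavage BID, 200 mg/kg gavage QD, or 20 mg/kg ip QD. Perfusion-fixed tumors cut at 60–80 µm and stained for CD31 and type IV collagen basement membrane. Vessel area density from fluorescence images with threshold 30–50; sprouts and empty basement membrane sleeves examined by confocal microscopy. 3–8 mice/group; ANOVA, Fisher PLSD.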"}, "[8]": {"biological_target": "mTORC1 (Homo sapiens, UniProt P42345)", "assay": "Competitive inhibition of mTORC1 immunoprecipitated from human HeLa cells using His-tagged 4E-BP1 as substrate incubated for 30 mins in presence of ATP by chemiluminescence based ELISA", "how_it_was_run": "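Native mTORC1 or mTORC2 complex immunoprecipitated from HeLa lysates; kinase reaction run at 1 mM ATP.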"}, "[9]": {"assay": "Drug concentration in nu/nu CD-1 mouse plasma xenografted with human GEO cells at 75 mg/kg administered for 14 days and measured 8 hr post last dose", "type": "ADME, organism-based"}, "[10]": {"tested_on": "Pancreatic islet cell carcinoma", "assay": "Antitumor activity against pancreatic islet cell carcinoma in RIP-Tag2 mouse assessed as reduction in cell proliferation at 75 mg/kg, po bid administered via gavage and measured after 7 days by immunohistochemistry analysis", "type": "functional, organism-based", "conditions": "time 7.0 day", "how_it_was_run": "as §4"}, "[11]": {"biological_target": "Mitogen-activated protein kinase 10 (Homo sapiens) (UniProt P53779)", "assay": "Inhibition of JNK3 (unknown origin)"}, "[12]": {"tested_on": "Pancreatic islet cell carcinoma", "assay": "as §3, with “4 days (reference value: 18%)” for “1 day”", "type": "functional", "design": "scale not given: the % may be the effect or the level left", "conditions": "time 4 day", "how_it_was_run": "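10-week-old RIP-Tag2 mice given OSI-930 200 mg/kg QD by gavage for 7 days, then 75 mg/kg BID by gavage for 4 days. Mice fixed by vascular perfusion; 60–80 µm tumor sections immunostained for endothelial cells; vessel area density from fluorescence images at threshold 30–50. 3–8 mice per group; ANOVA with Fisher PLSD.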"}, "[13]": {"biological_target": "Phosphatidylinositol 4,5-bisphosphate 3-kinase catalytic subunit beta isoform (Homo sapiens, UniProt P42338)", "sequence (P42338 whole entry, canonical isoform)": "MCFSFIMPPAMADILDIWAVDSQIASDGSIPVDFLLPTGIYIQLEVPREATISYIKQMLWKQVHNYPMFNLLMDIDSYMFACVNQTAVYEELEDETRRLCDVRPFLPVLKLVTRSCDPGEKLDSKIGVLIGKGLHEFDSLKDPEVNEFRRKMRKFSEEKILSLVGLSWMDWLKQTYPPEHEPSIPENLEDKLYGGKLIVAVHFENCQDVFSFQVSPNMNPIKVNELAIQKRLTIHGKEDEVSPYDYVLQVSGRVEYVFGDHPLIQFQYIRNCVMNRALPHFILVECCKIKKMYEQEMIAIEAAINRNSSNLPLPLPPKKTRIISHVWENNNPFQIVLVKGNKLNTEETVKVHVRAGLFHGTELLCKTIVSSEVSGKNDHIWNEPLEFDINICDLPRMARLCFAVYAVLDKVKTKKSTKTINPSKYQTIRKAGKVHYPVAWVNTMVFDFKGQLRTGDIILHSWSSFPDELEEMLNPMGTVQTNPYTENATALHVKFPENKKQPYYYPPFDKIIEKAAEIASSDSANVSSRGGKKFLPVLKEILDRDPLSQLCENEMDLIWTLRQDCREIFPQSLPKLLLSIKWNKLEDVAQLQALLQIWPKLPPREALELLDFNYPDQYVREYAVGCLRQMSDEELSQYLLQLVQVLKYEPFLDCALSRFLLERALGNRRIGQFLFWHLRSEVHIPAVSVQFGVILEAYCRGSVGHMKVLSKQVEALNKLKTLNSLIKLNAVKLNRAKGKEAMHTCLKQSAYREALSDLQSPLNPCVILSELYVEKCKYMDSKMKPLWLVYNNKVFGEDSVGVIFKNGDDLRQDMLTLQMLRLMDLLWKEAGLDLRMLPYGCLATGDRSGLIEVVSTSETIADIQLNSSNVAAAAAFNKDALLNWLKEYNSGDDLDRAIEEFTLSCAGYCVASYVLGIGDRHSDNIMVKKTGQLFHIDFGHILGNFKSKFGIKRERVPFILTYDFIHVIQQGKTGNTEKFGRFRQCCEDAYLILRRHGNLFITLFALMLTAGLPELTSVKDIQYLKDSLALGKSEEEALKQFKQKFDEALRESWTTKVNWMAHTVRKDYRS", "assay": "Inhibition of PI3Kbeta (unknown origin) in presence of ATP by HTRF assay", "how_it_was_run": "as §1"}, "[14]": {"tested_on": "Pancreatic islet cell carcinoma", "assay": "Antivascular activity against pancreatic islet cell carcinoma in RIP-Tag2 mouse assessed as reduction in CD31-positive tumor blood vessels at 75 mg/kg, po bid administered via gavage and measured after 1 to 4 days by immunohistochemical staining based fluorescence microscopic analysis", "type": "functional, organism-based", "conditions": "time 1-4 day"}, "[15]": {"tested_on": "Pancreatic islet cell carcinoma", "assay": "Additive antitumor activity in pancreatic islet cell carcinoma in RIP-Tag2 mouse assessed as induction of apoptosis by measuring increase in activated caspase-3 level at 100 mg/kg, po bid administered via gavage for 4 days in presence of OSI-930 by immunohistochemistry analysis relative to control", "type": "functional", "conditions": "time 4 day"}, "[16]": {"biological_target": "T1, Phosphatidylinositol 4,5-bisphosphate 3-kinase catalytic subunit gamma isoform", "assay": "Inhibition of PI3Kgamma (unknown origin) at 3 uM by Ambit Kinomescan assay relative to control"}, "[17]": {"tested_on": "Pancreatic islet cell carcinoma", "assay": "Antitumor activity against pancreatic islet cell carcinoma in RIP-Tag2 mouse assessed as reduction in VEGF production by measuring reduction in fluorescence in entire tumor at 75 mg/kg, po bid administered via gavage and measured after 7 days by immunohistochemical staining based confocal microscopic analysis relative to control", "type": "functional", "design": "scale not given: the % may be the effect or the level left", "conditions": "time 7 day", "how_it_was_run": "as §2"}, "[18]": {"biological_target": "T2, DNA-dependent protein kinase catalytic subunit", "assay": "Inhibition of DNA-PK (unknown origin) assessed as reduction in phosphorylated RPA32 level by cell based assay"}, "[19]": {"tested_on": "Pancreatic islet cell carcinoma", "assay": "Antitumor activity against pancreatic islet cell carcinoma in RIP-Tag2 mouse assessed as reduction in VEGF-A expression at 75 mg/kg, po bid administered via gavage and measured after 1 to 7 days by immunoprecipitation based densitometric analysis relative to control", "type": "functional", "design": "scale not given: the % may be the effect or the level left", "conditions": "time 1-7 day", "how_it_was_run": "(§5)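 VEGF in tumor lysates from treated RIP-Tag2 mice (9–10 weeks old at start; 75 mg/kg gavage BID or 20 mg/kg ip QD) measured with mouse angiogenesis antibody arrays, read as pixel density. 3–8 mice/group, SEM; ANOVA with Fisher PLSD.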"}, "[20]": {"biological_target": "Vascular endothelial growth factor receptor 2 (Homo sapiens, UniProt P35968)", "assay": "Inhibition of VEGFR2 phosphorylation (unknown origin) by cell based assay"}, "[21]": {"tested_on": "Pancreatic islet cell carcinoma", "assay": "Antitumor activity against pancreatic islet cell carcinoma in RIP-Tag2 mouse assessed as reduction in VEGF-B expression at 75 mg/kg, po bid administered via gavage and measured after 1 to 7 days by immunoprecipitation based densitometric analysis", "type": "functional, organism-based", "conditions": "time 1-7 day", "how_it_was_run": "as §5"}, "[22]": {"biological_target": "Ephrin type-A receptor 2 (Homo sapiens, UniProt P29317)", "assay": "Inhibition of EphA2 phosphorylation (unknown origin) by cell based assay"}, "[23]": {"biological_target": "Proline-rich AKT1 substrate 1 (Homo sapiens) (UniProt Q96B36)", "assay": "Inhibition of PRAS40 phosphorylation at Ser 246 residue in serum deprived/insulin stimulated human OVCAR-3 cells harboring PTEN and wild type PI3K preincubated for 2 hrs followed by insulin stimulation and measured immediately by Western blot analysis", "type": "cell-based", "conditions": "dose 0.001-10 µM"}}, "note": "The source made the active and inactive calls."}
{"smiles": "Nc1nccn2c1c(-c1cc3cccc(Cl)c3[nH]1)nc2[C@H]1CC[C@H](C(=O)O)CC1", "values": [{"measurement": "IC50", "setting": "[1]", "result": 0.46, "unit": "µM"}, {"measurement": "Activity", "setting": "[2]", "result": 65, "unit": "%"}, {"measurement": "Activity", "setting": "[3]", "result": "inactive"}, {"measurement": "Activity", "setting": "[4]", "result": "Active"}, {"measurement": "inhibition", "setting": "[5]", "result": "> 90", "unit": "%"}, {"measurement": "IC50", "setting": "[6]", "result": 3.2, "unit": "µM"}, {"measurement": "Activity", "setting": "[7]", "result": 23, "unit": "%"}, {"measurement": "IC50", "setting": "[8]", "result": 0.029, "unit": "µM"}, {"measurement": "concentration at 344 h", "setting": "[9]", "result": 13.2, "unit": "µM"}, {"measurement": "Activity", "setting": "[10]", "result": "Active"}, {"measurement": "inhibition", "setting": "[11]", "result": "Active"}, {"measurement": "Activity", "setting": "[12]", "result": 40, "unit": "%"}, {"measurement": "IC50", "setting": "[13]", "result": 9.3, "unit": "µM"}, {"measurement": "Activity", "setting": "[14]", "result": "inactive"}, {"measurement": "Activity", "setting": "[15]", "result": 700, "unit": "%"}, {"measurement": "inhibition", "setting": "[16]", "result": "> 90", "unit": "%"}, {"measurement": "Activity", "setting": "[17]", "result": 45, "unit": "%"}, {"measurement": "IC50", "setting": "[18]", "result": "> 40", "unit": "µM"}, {"measurement": "Activity", "setting": "[19]", "result": 72, "unit": "%"}, {"measurement": "IC50", "setting": "[20]", "result": "> 40", "unit": "µM"}, {"measurement": "Activity", "setting": "[21]", "result": "inactive"}, {"measurement": "IC50", "setting": "[22]", "result": "> 40", "unit": "µM"}, {"measurement": "inhibition", "setting": "[23]", "result": "Dose-Dependent Effect"}]}
